# Tests used:
# Renin = target: T1, Renin (Homo sapiens, UniProt P00797); assay: Inhibitory activity against human amniotic renin (competitive inhibition)
# T1 sequence (P00797 whole entry): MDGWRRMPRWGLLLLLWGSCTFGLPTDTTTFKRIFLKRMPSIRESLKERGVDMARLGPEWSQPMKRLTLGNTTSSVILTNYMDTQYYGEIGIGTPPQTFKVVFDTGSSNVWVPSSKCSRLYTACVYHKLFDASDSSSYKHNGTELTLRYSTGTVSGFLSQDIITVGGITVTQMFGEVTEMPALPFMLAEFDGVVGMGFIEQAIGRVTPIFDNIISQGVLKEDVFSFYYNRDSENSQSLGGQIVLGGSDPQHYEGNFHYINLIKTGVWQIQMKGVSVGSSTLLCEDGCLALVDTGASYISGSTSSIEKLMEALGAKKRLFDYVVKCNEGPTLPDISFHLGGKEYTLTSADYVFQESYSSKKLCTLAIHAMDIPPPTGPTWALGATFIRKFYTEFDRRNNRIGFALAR
# Method in brief: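 Angiotensin I generation is reported as nmol/unit enzyme/min for hog kidney renin and nmol/mL/h for human amniotic renin. Points are means of three determinations. Lines are fitted by linear regression, and Ki is the −[I] at their intersection.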
# Renin (Sus scrofa) = assay: Inhibitory activity against hog kidney renin (Non-competitive inhibition)
Ki (Renin),Ki (Renin (Sus scrofa)),Compound
1600 µM,1180 µM,COC(=O)[C@@H](Cc1ccccc1)NC(=O)[C@H](NC(=O)CC(O)CC(N)CC(C)C)C(C)C (some centres undefined)
95 µM,170 µM,COC(=O)[C@H](Cc1ccccc1)NC(=O)[C@@H](NC(=O)CC(O)CC(N)CC(C)C)C(C)C (some centres undefined)

# Reference: ChEMBL document CHEMBL1122371, “Inhibition of renin by angiotensinogen peptide fragments containing the hydroxy amino acid residue 5-amino-3-hydroxy-7-methyloctanoic acid” (J Med Chem, 1983)
